The source made the active and inactive calls. No cut-off for these calls is given here.
How the values were obtained:
[1] = test system: Trypanosoma brucei brucei; assay: Antitrypanosomal activity against Trypanosoma brucei brucei GVR35 infected in NMRI mouse assessed as mouse survival at 100 mg/kg, po administered on day 21 post infection for 5 days measured up to 180 days; format: functional
Method in brief: (§1)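 Oral dosing in the T. b. brucei GVR35 second-stage (CNS) mouse model, daily for 5 or 10 days. Cure means survival for more than 180 days after infection with no parasitemia relapse. Mean survival days are computed across mice with and without relapse.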

[2] = test system: Trypanosoma brucei rhodesiense; assay: Antitrypanosomal activity against Trypanosoma brucei rhodesiense STIB900 infected in NMRI mouse assessed as cured animal at 10 mg/kg, ip administered on day 3 post infection for 4 days measured up to 60 days; format: functional, organism-based; set-up: dose 10 mg/kg
Method in brief: (§2)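 Acute-stage mouse model: compound dosed daily for 4 days. A cure is a mouse surviving parasite-free for 60 days. Average days of survival also recorded.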

[3] = test system: Liver microsomes; assay: Half life in human liver microsomes by UV-HPLC analysis; format: ADME, Microsome
Method in brief: (§3)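 Substrate at 10 μM with 0.5 mg/ml pooled human or mouse liver microsomes, 0.5% DMSO, in 100 mM phosphate pH 7.4 with 3.3 mM MgCl2. After 5-min pre-equilibration at 37°C, 1 mM β-NADPH is added; triplicates.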

[4] = test system: Liver; assay: Half life in mouse liver microsomes by UV-HPLC analysis; format: ADME, Microsome; method in brief: as §3
[5] = test system: Trypanosoma brucei rhodesiense; assay: Antitrypanosomal activity against Trypanosoma brucei rhodesiense STIB900 infected in NMRI mouse assessed as mouse survival at 5 mg/kg, ip administered on day 3 post infection for 4 days measured up to 60 days; format: functional; conditions: route intraperitoneal
[6] = test system: Plasmodium falciparum; assay: Antiplasmodial activity against Plasmodium falciparum K1 assessed as [3H]-hypoxanthine incorporation after 48 hrs by liquid scintillation counting analysis; format: functional, organism-based
[7] = test system: Trypanosoma brucei rhodesiense; assay: Antitrypanosomal activity against Trypanosoma brucei rhodesiense STIB900 assessed as parasite growth inhibition after 70 hrs by Alamar blue assay; format: functional, organism-based; conditions: STIB900, 70 h
[8] = test system: L6; assay: Cytotoxicity against rat L6 cells assessed as cell viability after 70 hrs by Alamar blue assay; format: cell-based; conditions: L6, 70 h
[9] = test system: Liver; assay: Half life in Swiss Webster mouse liver S9 fraction by UV-HPLC analysis; format: ADME, subcellular
[10] = test system: Trypanosoma brucei rhodesiense; assay: Antitrypanosomal activity against Trypanosoma brucei rhodesiense STIB900 infected in NMRI mouse assessed as cured animal at 100 mg/kg, ip administered on day 3 post infection for 4 days measured up to 60 days; format: functional, organism-based; set-up: dose 100 mg/kg; method in brief: as §2
[11] = test system: Trypanosoma brucei rhodesiense; assay: Antitrypanosomal activity against Trypanosoma brucei rhodesiense STIB900 infected in NMRI mouse assessed as mouse survival at 100 mg/kg, ip administered on day 3 post infection for 4 days measured up to 60 days; format: functional; conditions: route intraperitoneal
[12] = test system: Trypanosoma brucei brucei; assay: Antitrypanosomal activity against Trypanosoma brucei brucei GVR35 infected in NMRI mouse assessed as cured animal at 100 mg/kg, po administered on day 21 post infection for 5 days measured up to 180 days; format: functional, organism-based; set-up: dose 100 mg/kg
Method in brief: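 Second-stage CNS model, oral dosing. A cure is survival beyond 180 days after infection without parasitemia relapse. Mean survival days are computed from mice with and without relapse. Reference diamidine control given once at 40 mg/kg ip.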

[13] = test system: Trypanosoma brucei rhodesiense; assay: Antitrypanosomal activity against Trypanosoma brucei rhodesiense STIB900 infected in NMRI mouse assessed as cured animal at 5 mg/kg, ip administered on day 3 post infection for 4 days measured up to 60 days; format: functional, organism-based; set-up: dose 5 mg/kg; method in brief: as §2
[14] = test system: Trypanosoma brucei brucei; assay: Antitrypanosomal activity against Trypanosoma brucei brucei GVR35 infected in NMRI mouse assessed as mouse survival at 100 mg/kg, po administered on day 21 post infection for 10 days measured up to 180 days; format: functional; method in brief: as §1
[15] = test system: Trypanosoma brucei rhodesiense; assay: Antitrypanosomal activity against Trypanosoma brucei rhodesiense STIB900 infected in NMRI mouse assessed as mouse survival at 20 mg/kg, ip administered on day 3 post infection for 4 days measured up to 60 days; format: functional; conditions: route intraperitoneal
[16] = test system: Trypanosoma brucei rhodesiense; assay: Antitrypanosomal activity against Trypanosoma brucei rhodesiense STIB900 infected in NMRI mouse assessed as cured animal at 20 mg/kg, ip administered on day 3 post infection for 4 days measured up to 60 days; format: functional, organism-based; set-up: dose 20 mg/kg; method in brief: as §2
[17] = test system: Plasmodium falciparum; assay: Potency index, ratio of pentamidine IC50 to compound IC50 for Plasmodium falciparum K1; format: functional

Row | Structure (SMILES) | Survival [5] [days] | IC50 [6] [µM] | IC50 [7] [µM] | IC50 [8] [µM] | also measured
1 | CONC(=N)c1ccc(-c2ccc(-c3ccc(C(=N)NOC)cc3)o2)cc1 [PAFURAMIDINE] | – | – | – | – | MSD [1]: >167.8 days; Activity [2]: Active; t1/2 [3]: 6.8 min; t1/2 [4]: 150 min
2 | N=C(N)c1ccc(-c2cncc(-c3ccc(C(=N)N)cn3)n2)nc1 | >53.75 | 0.031 | 0.037 | 139 | –
3 | N/C(=N\O)c1ccc(-c2cncc(-c3ccc(/C(N)=N/O)cn3)n2)cc1 | – | 8.4 | 7.78 | 24.6 | t1/2 [9]: 30 min
4 | Cc1cc(C(=N)N)ccc1-c1cncc(-c2ccc(C(=N)N)cc2C)n1 | – | 0.323 | 0.462 | 117 | –
5 | N=C(NO)c1ccc(-c2ccc(-c3ccc(/C(N)=N\O)cc3)o2)cc1 | – | – | – | – | Activity [10]: inactive; Survival [11]: 50 days; t1/2 [9]: 29 min
6 | N/C(=N\O)c1ccc(-c2cncc(-c3ccc(/C(N)=N/O)cc3)n2)cc1 | – | 0.87 | 7.95 | 2.9 | MSD [1]: 69 days; Activity [12]: inactive; Activity [2]: inactive; t1/2 [9]: 1.9 min
7 | N=C(N)c1ccc(-c2cncc(-c3ccc(C(=N)N)cn3)n2)cc1 | >60 | 0.052 | 0.014 | 117 | Activity [13]: Active
8 | CO/N=C(\N)c1ccc(-c2cncc(-c3ccc(/C(N)=N\OC)cc3)n2)cc1 | – | 0.41 | 18.9 | 58.7 | MSD [1]: >173.8 days; t1/2 [3]: 8.6 min; t1/2 [4]: 26 min; MSD [14]: >180 days
9 | CO/N=C(\N)c1ccc(-c2ccc(-c3ccc(/C(N)=N/OC)cn3)o2)nc1 | – | – | – | – | MSD [1]: >180 days; Activity [12]: Active
10 | N=C(N)c1ccc(-c2ccc(-c3ccc(C(=N)N)cn3)o2)nc1 | >49.5 | – | – | 83 | Survival [15]: >60 days; Activity [16]: Active
11 | N=C(N)c1ccc(-c2cncc(-c3ccc(C(=N)N)nc3)n2)cc1 | >60 | 0.01 | 0.006 | 34.1 | –
12 | N/C(=N\O)c1ccc(-c2cncc(-c3ccc(/C(N)=N/O)nc3)n2)cc1 | – | 0.453 | 10.8 | 5 | t1/2 [9]: 36 min
13 | N=C(N)c1ccc(-c2cncc(-c3ccc(C(=N)N)nc3)n2)cn1 | >36.5 | 0.085 | 0.0048 | 24.4 | –
14 | CO/N=C(\N)c1ccc(-c2ccc(-c3ccc(/C(N)=N/OC)cn3)o2)cc1 | – | – | – | – | MSD [1]: >180 days; Activity [12]: Active
15 | N/C(=N\O)c1ccc(-c2cncc(-c3ccc(/C(N)=N/O)cn3)n2)nc1 | – | 7.01 | 90.6 | > 196 | t1/2 [9]: 20 min
16 | CO/N=C(\N)c1ccc(-c2cncc(-c3ccc(/C(N)=N\OC)cc3)n2)cn1 | – | 0.453 | 194 | > 185 | t1/2 [3]: 6.5 min; t1/2 [4]: 35 min
17 | N=C(N)c1ccc(-c2ccc(-c3ccc(C(=N)N)cc3)o2)cc1 [FURAMIDINE] | >46 | – | – | – | Survival [15]: >57.75 days
18 | N=C(N)c1ccc(-c2cnc(-c3ccc(C(=N)N)cc3)cn2)cc1 | 36.5 | – | – | – | Activity [13]: inactive
19 | CO/N=C(\N)c1ccc(-c2cncc(-c3ccc(/C(N)=N\OC)nc3)n2)cn1 | – | 0.328 | 7.87 | > 212 | t1/2 [3]: 14 min; t1/2 [4]: 59 min
20 | CO/N=C(\N)c1ccc(-c2cncc(-c3ccc(/C(N)=N\OC)cn3)n2)nc1 | – | 7.39 | 120 | 20.1 | MSD [1]: 67.2 days; Activity [12]: inactive; t1/2 [3]: 70 min; t1/2 [4]: 200 min
21 | N/C(=N\O)c1ccc(-c2cncc(-c3ccc(/C(N)=N\O)nc3)n2)cn1 | – | 0.785 | 95.4 | > 190 | MSD [1]: 95.2 days; Activity [12]: inactive; t1/2 [9]: 51 min
22 | N=C(N)c1ccc(-c2cncc(-c3ccc(C(=N)N)cc3F)n2)c(F)c1 | >41 | – | 0.027 | 29.8 | Activity [13]: inactive
23 | CO/N=C(\N)c1ccc(-c2cncc(-c3ccc(/C(N)=N\OC)cc3)n2)nc1 | – | 5.6 | 25.3 | > 180 | t1/2 [3]: 7.6 min; t1/2 [4]: 210 min
24 | N=C(N)c1ccc(-c2ccc(-c3ccc(C(=N)N)cn3)o2)cc1 | >54.5 | – | – | – | Survival [15]: >60 days; Activity [16]: Active
25 | N=C(N)c1ccc(-c2cncc(-c3ccc(C(=N)N)cc3)n2)cc1 | >53.5 | 0.01 | 0.0058 | 80.8 | Ratio IC50 [17]: 5
